Measurements collected from several papers.
Each line is one published result; the experiments were not run side by side.
Target: STE20-like serine/threonine-protein kinase (SLK, Homo sapiens, UniProt Q9H2G2)

| SMILES | observed | technique | tested at | remaining binding |
| --- | --- | --- | --- | --- |
| COc1cnc(Nc2cccc(S(N)(=O)=O)c2)nc1N1CCN(c2ccccc2)CC1 | binding | competition with immobilised ligand | 1 µM | 99% |
| N[C@H]1CCN(c2nccc(-c3cnn4ncccc34)n2)C1 | binding |  | 1 µM | 86% |
| Cc1cnc(Nc2ccc(C(=O)N3CCC(N4CCCC4)CC3)cc2)nc1-c1cc2ccccc2s1 | binding | competition with immobilised ligand | 1 µM | 0.4% |
| O=C(NS(=O)(=O)c1ccc(NCC2CCOCC2)c([N+](=O)[O-])c1)c1ccc(N2CCN(Cc3ccc(C(F)(F)F)cc3-c3ccc(Cl)cc3)CC2)cc1Oc1cnc2[nH]ccc2c1 | cell-free assay | competition with immobilised ligand | 1 µM | 100% |
| COc1cnc(Nc2cccc(S(N)(=O)=O)c2)nc1N1CCN(c2ccccc2)C(=O)C1 | binding | competition with immobilised ligand | 1 µM | 100% |
| O=C(c1ccc(Nc2ncc(Cl)c(-c3ccc(Cl)s3)n2)cc1)N1CCC(N2CCCC2)CC1 | binding | competition with immobilised ligand | 1 µM | 1.2% |
| CN([C@@H]1CCc2c(CC(=O)O)c3cc(S(C)(=O)=O)ccc3n2C1)S(=O)(=O)c1ccc(F)cc1 | cell-free assay | competition with immobilised ligand | 1 µM | 100% |
| Cc1cnn2ncc(-c3ccnc(N(C)C)n3)c2c1 | binding |  | 1 µM | 100% |
| O=C(NCC1CCOCC1)c1n[nH]cc1NC(=O)c1c(F)cccc1F | binding | competition with immobilised ligand | 1 µM | 99% |
| Cc1c(NC(=O)c2cc(C(N)=O)nc3cc(F)ccc23)c(C(F)(F)F)nn1Cc1ccc(C(C)(C)C)cc1 | cell-free assay | competition with immobilised ligand | 1 µM | 100% |
| c1cnn2ncc(-c3ccnc(N4CCC45COC5)n3)c2c1 | binding |  | 1 µM | 100% |
| O=C(c1ccc(Nc2nccc(-c3cc4ccccc4s3)n2)cc1)N1CCC(N2CCCC2)CC1 | binding | competition with immobilised ligand | 1 µM | 13% |
| C[C@@H]1CN(c2cc(-c3n[nH]c4ccc(OC5(C)CC5)cc34)ncn2)C[C@H](C)O1 | cell-free assay | competition with immobilised ligand | 0.1 µM | 98% |
| CN(c1nccc(-c2cnn3ncccc23)n1)C1CC1 | binding |  | 1 µM | 100% |
| CCN1CCN(Cc2ccc(C(=O)Nc3ccc(C)c(Oc4ccc5c(c4)CC(=O)N5)c3)cc2C(F)(F)F)CC1 | binding | competition with immobilised ligand | 1 µM | 76% |
| COc1ccnn2ncc(-c3ccnc(N(C)C)n3)c12 | binding |  | 1 µM | 86% |
| C[C@@]1(Cc2ccc(C#N)cc2)C(=O)N(c2cc(Cl)cc(Cl)c2)c2ncc(C(=O)NC3(c4nc(C5CCC5)no4)CC3)n21 | cell-free assay | competition with immobilised ligand | 1 µM | 100% |
| C[C@@H]1CCN(c2nccc(-c3cnn4ncccc34)n2)C1 | binding |  | 1 µM | 87% |
| CC(=O)N1CCC(c2ccc(C(=O)NC3=NCCN3)cc2C(F)(F)F)CC1 | cell-free assay | competition with immobilised ligand | 1 µM | 94% |
| Nc1ncc2c(n1)-c1c([nH]c3ccc(C#CC4CC4)cc13)CCCC2 | binding | competition with immobilised ligand | 1 µM | 100% |
| FC(F)(F)Oc1cccc(-c2cnc3ccc(-c4ccncc4)nn23)c1 | binding | competition with immobilised ligand | 5 µM | 7.8% |
